Positions count from the first letter of the chain named.
Tests used:
[1] = tested on: A. thaliana PIN3; assay: Xenopus oocyte efflux assay, PIN3 with PID kinase; assay type: cell-based, Arabidopsis thaliana; conditions: PIN3 with PID kinase in oocytes, NPA-sensitive, internal concentration 1 µM
How it was run: (§1)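 Xenopus oocytes received 150 ng PIN8 or PIN3 cRNA; PIN3 was given with or without 75 ng PID kinase cRNA. [3H]-IAA or [3H]-2,4-D was injected to an internal 1 µM, ± 10 μM NPA internally. Residual radioactivity per oocyte was counted by scintillation over a time course (10 oocytes per point) and set against the initial 100%. %/min rates came from linear regression; each replicate used a different female.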

[2] = molecular target: T1, PIN8 N117A (Arabidopsis thaliana, UniProt Q9LFP6, N117A); assay: SSM electrophysiology peak current response, PIN8 N117A proteoliposomes; assay type: biochemical; conditions: 100 μM or 2 mM substrate, relative to WT
T1 sequence (Q9LFP6 1-367 N117A): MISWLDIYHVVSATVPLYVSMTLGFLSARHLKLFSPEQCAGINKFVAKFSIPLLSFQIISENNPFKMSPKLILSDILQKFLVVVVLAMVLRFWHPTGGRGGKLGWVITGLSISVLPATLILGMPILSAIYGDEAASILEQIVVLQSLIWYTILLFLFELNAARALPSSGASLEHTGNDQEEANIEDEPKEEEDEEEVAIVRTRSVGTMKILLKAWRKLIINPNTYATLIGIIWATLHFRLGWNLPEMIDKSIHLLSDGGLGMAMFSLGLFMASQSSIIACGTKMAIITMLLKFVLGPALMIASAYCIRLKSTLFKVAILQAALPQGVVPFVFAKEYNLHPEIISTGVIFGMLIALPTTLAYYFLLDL
How it was run: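 The N117A point mutant of PIN8 was made by site-directed mutagenesis. It was reconstituted in proteoliposomes in Ca2+-free Ringer pH 7.4 and immobilised on SSM sensors. Peak currents were recorded after a single solution exchange to 100 μM or 2 mM substrate and expressed relative to wild type. Mean ± s.e.m., n = 3 sensors; one-way ANOVA.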

[3] = molecular target: T2, PIN8 (Arabidopsis thaliana, UniProt Q9LFP6); assay: Xenopus oocyte efflux assay, PIN8; assay type: cell-based; conditions: PIN8 in oocytes, NPA-sensitive, internal concentration 1 µM
T2 sequence (Q9LFP6 1-367): T1 sequence (Q9LFP6 1-367 N117A) with A117N
How it was run: as §1

[4] = tested on: A. thaliana stem segments (wild type and pin1 mutants); assay: Arabidopsis stem segment transport assay; parameters: species or system Arabidopsis thaliana
How it was run: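 Stem sections (2 cm) were cut above the rosette of 5-week-old Col-0 or pin1 plants. They were inverted into buffer (500 pM IAA, 1% sucrose, 5 mM MES pH 5.5) ± 100 μM NPA for 2 h. They were then moved to buffer with 417 nM [3H]-IAA or [3H]-2,4-D ± NPA for 2 h. Three 5 mm segments were dissected and counted by liquid scintillation.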

[5] = molecular target: T3, PIN8 I51Y (Arabidopsis thaliana, UniProt Q9LFP6, I51Y); assay: SSM electrophysiology peak current response, PIN8 I51Y proteoliposomes; assay type: biochemical; conditions: for Imax: PIN8 I51Y
T3 sequence (Q9LFP6 1-367 I51Y): T1 sequence (Q9LFP6 1-367 N117A) with I51Y, A117N

[6] = molecular target: T4, PIN8 Y150A (Arabidopsis thaliana, UniProt Q9LFP6, Y150A); assay: SSM electrophysiology peak current response, PIN8 Y150A proteoliposomes; assay type: biochemical; conditions: for Imax: PIN8 Y150A
T4 sequence (Q9LFP6 1-367 Y150A): T1 sequence (Q9LFP6 1-367 N117A) with A117N, Y150A

[7] = molecular target: T2, PIN8; assay: KD of substrate binding by competition with NPA binding current; conditions: KD relative to IAA
How it was run: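 Purified PIN8 (LMNG) was reconstituted at LPR 10 into soy polar lipid/POPC liposomes in Ca2+-free Ringer pH 7.4 and adsorbed on SSM sensors. Current from 100 µM NPA was recorded with test compound at 0–1000 µM in both activating and non-activating solutions (3 s single exchange). KD was taken as the half-maximal point of a one-site fit of peak current inhibition. n = 3 sensors, 3 technical replicates each.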

[8] = molecular target: T2, PIN8; conditions: read-out: KD of IAA binding by PIN8, previously described; cited from earlier work

| SMILES | 2,4-D export rate relative to the IAA transport rate [1] | current response with N117A mutation [2] | 2,4-D export transport rate relative to that determined for IAA [3] | transport in pin1 mutants ([4]; pin1 mutant stem segments) | transport lower than IAA transport ([4]; wildtype plants, stem segments) | EC50 [5] | Imax [5] | EC50 [6] | Imax [6] | affinity lower compared to IAA [7] | Kd [8] |
| --- | --- | --- | --- | --- | --- | --- | --- | --- | --- | --- | --- |
| O=C(O)COc1ccc(Cl)cc1Cl [2,4-D, 2,4-dichlorophenoxyacetic acid] | about half | abolishes the current response | about half | completely abolished | about 20 fold | 641 ± 77 µM | 3 ± 0.8 nA | 684 ± 256 µM | 5 ± 1 nA |  |  |
| O=C(O)COc1ccc(Cl)cc1 [4-CPA, 4-chlorophenoxyacetic acid] |  | abolishes the current response |  |  |  | 1040 ± 252 µM | 3 ± 0.8 nA | 2620 ± 263 µM | 5 ± 0.4 nA | ~ 8 fold |  |
| O=C(O)Cc1c[nH]c2ccccc12 [IAA, indole-3-acetic acid] |  |  |  |  |  | 547 ± 171 µM | 2 ± 0.2 nA | 1210 ± 298 µM | 4 ± 0.3 nA |  | 40 ± 15 µM |

Source: publication PMC11383987 (bioRxiv, 2024)
